Source: ChEMBL document CHEMBL1135197, “The synthesis and biological evaluation of a series of potent dual inhibitors of farnesyl and geranyl-Geranyl protein transferases” (Bioorg Med Chem Lett, 2002)
pEC50, pIC50: −log10 of the molar value. “And” between values parts separate entries of the source, which are not always exact repeats. Equal entries are not always repeated.

What was measured:
[1] = target: T1, Geranylgeranyl transferase type I (Homo sapiens, UniProt P49354+P53609); assay: (§1) Inhibition of [1-3H]-GGPP incorporation into biotinylated K4B-Ras peptide by geranylgeranyl transferase in the presence of 5 mM ATP; type: protein-complex assay
How it was run: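 Scintillation proximity assay: GGPTase reaction of [1-3H]GGPP with a biotinylated peptide of the K4B-Ras C-terminus at several inhibitor concentrations. IC50 is the concentration cutting radiolabel incorporation by 50% relative to uninhibited controls. Values are the mean of at least two determinations.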

[2] = target: T2, Protein farnesyltransferase (Homo sapiens, UniProt P49354+P49356); assay: The concentration required to displace 50% of a highly potent radiolabeled FPTase inhibitor; type: protein-complex assay
[3] = target: T2, Protein farnesyltransferase; assay: Inhibitor of Farnesyl protein transferase (FTPase) required to reduce radiolabel [1-3H] incorporation by 50%; type: protein-complex assay
How it was run: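 Purified recombinant FPTase transfers [1-3H]FPP onto a recombinant protein substrate carrying the K-ras C-terminus. IC50 is the inhibitor concentration that lowers radiolabel incorporation by 50% relative to uninhibited controls. Values are the mean of at least two determinations.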

[4] = target: T1, Geranylgeranyl transferase type I; assay: Inhibition of geranylgeranylation of the C-terminal CAAX sequence of Rap 1a in PSN-1 cells; type: functional, cell-based
How it was run: (§2)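 PSN-1 cells; the read-out is inhibition of geranylgeranylation at the C-terminal CAAX sequence of Rap 1a, reported as EC50. Values are the mean of at least two determinations.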

[5] = target: T2, Protein farnesyltransferase; assay: Inhibition of Farnesyl protein transferase radiolabel [1-3H] incorporation; type: protein-complex assay
[6] = target: T2, Protein farnesyltransferase; assay: Displacement of radiolabeled farnesyl transferase inhibitor; type: protein-complex assay
[7] = target: T1, Geranylgeranyl transferase type I; assay: Inhibition of geranylgeranylation of C-terminal CAAX sequence of Rap 1a in PSN-1 cells; type: functional, cell-based; how it was run: as §2
[8] = target: T1, Geranylgeranyl transferase type I; assay: as §1; type: protein-complex assay; remark: listed apart in the source
How it was run: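 Scintillation proximity assay: GGPTase reaction of [1-3H]GGPP with a biotinylated peptide of the K4B-Ras C-terminus at several inhibitor concentrations. Values are the mean of at least two determinations.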

SMILES | pIC50 [1] | pIC50 [2] | pIC50 [3] | pEC50 [4] | pIC50 [5] | pIC50 [6] | pEC50 [7] | pIC50 [8]
COc1ccccc1COC(=O)N1CCN(Cc2cncn2Cc2ccc(C#N)cc2)CC1 | 9.08 | 8.40 and 7.57 | 8.51 |  |  |  |  | 
Cc1ncc(CN2CCN(C(=O)OCc3ccccc3)CC2)n1Cc1ccc(C#N)cc1 | 6.10 |  | 7.72 |  |  |  |  | 
COc1ncccc1COC(=O)N1CCN(Cc2cncn2Cc2ccc(C#N)cc2)CC1 | 7.32 | 7.89 | 7.74 |  |  |  |  | 
CCOc1ccccc1COC(=O)N1CCN(Cc2cnc(C)n2Cc2ccc(C#N)cc2)CC1 | 7.10 | 8.95 | 8.82 |  |  |  |  | 
N#Cc1ccc(Cn2cncc2CN2CCN(C(=O)OCc3ccccc3CC(F)(F)F)CC2)cc1 | 8.32 | 9.07 | 8.60 | 7.30 |  |  |  | 
CS(=O)(=O)c1ccccc1COC(=O)N1CCN(Cc2cncn2Cc2ccc(C#N)cc2)CC1 | 7.74 |  | 7.00 |  |  |  |  | 
N#Cc1ccc(Cn2cncc2CN2CCN(C(=O)OCc3ccccc3Cl)CC2)cc1 | 9.17 | 8.10 | 8.17 |  |  |  |  | 
N#Cc1ccc(Cn2cncc2CN2CCN(C(=O)OCc3cccc(OC(F)(F)F)c3)CC2)cc1 | 7.13 | 7.92 | 7.87 |  |  |  |  | 
COCc1ccccc1COC(=O)N1CCN(Cc2cncn2Cc2ccc(C#N)cc2)CC1 | 9.49 | 8.04 | 8.21 |  |  |  |  | 
CCOc1ncccc1COC(=O)N1CCN(Cc2cncn2Cc2ccc(C#N)cc2)CC1 | 8.06 | 8.06 | 8.30 |  |  |  |  | 
N#Cc1ccc(Cn2cncc2CN2CCN(C(=O)OCc3ccccc3OC(F)(F)F)CC2)cc1 | 9.80 | 8.66 | 9.44 | 7.74 |  |  |  | 
N#Cc1ccc(Cn2cncc2CN2CCN(C(=O)OCc3cccc4c3OCO4)CC2)cc1 | 7.70 | 7.96 | 7.81 |  |  |  |  | 
CCOc1ccccc1COC(=O)N1CCN(Cc2cncn2Cc2ccc(C#N)cc2)CC1 | 9.49 | 8.34 | 8.80 | 7.15 |  |  |  | 
COCc1ccccc1COC(=O)N1CCN(Cc2cnc(C)n2Cc2ccc(C#N)cc2)CC1 |  |  |  |  | 7.77 | 8.50 | 6.17 | 6.75
Cc1ncc(CN2CCN(C(=O)OCc3ccccc3OC(F)(F)F)CC2)n1Cc1ccc(C#N)cc1 |  |  |  |  | 9.48 | 9.47 | 6.18 | 7.28
N#Cc1ccc(Cn2cncc2CN2CCN(C(=O)OCc3ccc4c(c3)OCO4)CC2)cc1 | 6.92 |  | 6.99 |  |  |  |  | 
Cc1cccc(COC(=O)N2CCN(Cc3cncn3Cc3ccc(C#N)cc3)CC2)c1 | 7.12 | 6.78 | 7.47 |  |  |  |  | 
Cc1ccccc1COC(=O)N1CCN(Cc2cncn2Cc2ccc(C#N)cc2)CC1 |  | 7.20 | 8.19 |  |  |  |  | 8.04
